Screens: PubChem BioAssay, several laboratories
PMI act: increases human mannose-6-phosphate isomerase activity | P34949 | purified human PMI, coupled resazurin fluorescence, 20 min; stronger effect = higher value; 1 = vehicle control, 0 substrate-free wells | activation factor at 20 µM | 190,000 tested, 0.005% active;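 active means activation factor of 2 or more at 20 µM, relative to plate controls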
Target sequence (P34949 whole entry, looked up): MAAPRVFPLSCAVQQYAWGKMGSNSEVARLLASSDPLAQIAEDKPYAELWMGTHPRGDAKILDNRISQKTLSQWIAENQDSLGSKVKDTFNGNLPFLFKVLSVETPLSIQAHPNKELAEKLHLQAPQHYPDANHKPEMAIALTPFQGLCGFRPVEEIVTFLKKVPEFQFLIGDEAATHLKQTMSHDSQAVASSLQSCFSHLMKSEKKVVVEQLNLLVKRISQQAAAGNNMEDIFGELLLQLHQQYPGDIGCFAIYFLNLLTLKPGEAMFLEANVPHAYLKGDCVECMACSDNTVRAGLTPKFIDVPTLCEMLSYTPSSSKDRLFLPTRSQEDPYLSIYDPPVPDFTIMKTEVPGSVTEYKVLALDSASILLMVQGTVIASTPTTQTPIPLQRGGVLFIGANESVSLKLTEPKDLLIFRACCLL
Calpain2 inh: blocks pig calpain II enzyme activity. purified calpain II, fluorogenic peptide substrate, 30 min. inhibition, % at 16 µM. 220,000 tested, 0.37% active. AID 1236;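 active means inhibition above about 50%, limit read from the data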
WT yeast gro inh: growth inhibition of WT yeast, mitochondrial fusion screen; mitochondrial fusion phenotypic screen, WT strain; inhibition, % at 10 µM; 190,000 tested, 2.1% active; in the data active means inhibition above about 58%; tested in S. cerevisiae
Lmaj promast: Leishmania major promastigote growth inhibition; Leishmania major promastigotes, resazurin fluorescence viability; inhibition, % at 10 µM; 200,000 tested, 9% active; in the data active means inhibition above about 50%;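 further: promastigotes grown with compound for 44 hours at 28 °C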
PMI act hi M6P: increases human PMI activity with near-saturating mannose 6-phosphate | P34949 | AID 1216 | coupled PMI enzyme assay, resazurin fluorescence, 20 min; stronger effect = higher value; 1 = untreated enzyme, 0 = substrate-free blank | activation factor at 20 µM | 190,000 tested, 0.34% active;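 active means activation factor of 2 or more at 20 µM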
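Material: human phosphomannose isomerase with PGI, G6PDH, diaphorase coupling enzymes / Reagent: Man-6-P substrate 1.0 mM / Dosing: single compound dose of 20 µM, 1% DMSO final / Incubation: enzyme reaction with compound 20 min at room temperature / Signal: resorufin fluorescence (Ex 544/Em 590 nm) from resazurin via diaphorase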
Rad51 HR inh: blocks human Rad51 in homologous recombination. Q06609. hRad51 DNA strand exchange, fluorescence dequenching. inhibition, % at 10 µM. 200,000 tested, 0.085% active. AID 1385;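 active means inhibition above 40% at the single screening dose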;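 further: 0% = DMSO control wells and 100% = blanks with heterologous ssDNA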
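System: human Rad51 nucleoprotein filaments preassembled on unlabelled ssDNA. Reagent: labelled 47-mer dsDNA for strand exchange. Schedule: 30-min compound preincubation and 15-min exchange, both room temperature. Measured by: FRET fluorescence dequenching, excitation 485 nm, emission 520 nm. Read-out: Fluorescence-based percent inhibition, control- and blank-normalised. Benchmarks: plate controls and plate blanks.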
Starred values were filed as active, the others as inactive; nt = no result shown. Shown are actives, neighbours in structure and some others; about 9.8% of the full set was active somewhere.

SMILES	PMI act	Calpain2 inh	WT yeast gro inh	Lmaj promast	PMI act hi M6P	Rad51 HR inh
O=C(NCCCn1ccnc1)c1cc(-c2ccc(Br)cc2)on1	1	-6	25	96*	0.9	-2
COCCN(C(=S)Nc1cc(C)ccc1C)C(C)c1cccnc1 (stereo not drawn)	0.9	-6	-5	95*	1	4
CC1=CC(C)[C@H](/C=N/n2c(=O)[nH]c3c([nH]c4ccc(C)cc43)c2=O)C(C)C1 (stereo partly drawn)	1.1	-12	-2	41	1.1	-2
CN1C2CCC1/C(=C/c1cccn1C)C(=O)/C2=C\c1cccn1C	1.4	36	33	20	1.1	nt
Cn1c(N)c(C(=O)CSc2nc3ccccc3[nH]2)c(=O)n(C)c1=O	nt	-12	nt	nt	nt	0
Cc1n[nH]c(=S)n1/N=C/c1ccc(OCc2ccc(Cl)cc2)cc1	1.1	0	24	4	1	1
CC(=O)c1cn(Cc2ccccc2)c(=O)[nH]c1=O	1.1	0	-1	1	1.1	3
CCOC(=O)c1[nH]c2ccc(OC)cc2c1NC(=O)CN1CCN(c2ccccn2)CC1	1	-330	-3	16	1	nt
C=CCn1c(SCC(=O)NCc2ccc3c(c2)OCO3)nc2scc(-c3ccccc3)c2c1=O	0.8	15	-13	4	0.8	-16
Cc1ccc(Cn2ccc(NC(=O)c3cc(-c4ccc(F)cc4)on3)n2)cc1	1	1	-3	40	1	2
CCCOc1ccc(/C=C/C(=O)Nc2ccc([N+](=O)[O-])cc2)cc1	0.9	22	12	16	0.9	nt
CC(C)(C)[C@@H]1C=C(C(=O)N2CCN(Cc3ccc4c(c3)OCO4)CC2)O[C@H](OCc2ccc(CO)cc2)C1	0.8	37	94*	42	0.8	1
Cc1cccc(-n2ncc3c(N4CCCC4)ncnc32)c1	1	-3	-17	9	1	37
COCCCN1C(=O)c2[nH]nc(-c3ccccc3O)c2C1c1ccc(Cl)cc1 (stereo not drawn)	0.8	-36	-5	66*	0.8	4
O=S(=O)(NNc1ccc(Cl)nn1)c1ccc(F)cc1	1.2	4	-4	91*	1.1	-2
CCCCc1c(C)nc2ccc(Br)cc2c1SCCC#N	0.9	-27	60*	9	0.9	-5
COc1ccc(N2CCN(CC(=O)Nc3c(C)cc(C)cc3C)CC2)cc1	0.9	-31	17	79*	0.9	1
Cc1ccc(CSc2nc3c(c(SCC(=O)O)n2)CCCC3)cc1	0.9	-3	-30	-7	0.9	3
CCn1nc(C)c(CN2CCCC(C(=O)c3cccc(OC(C)C)c3)C2)c1C (stereo not drawn)	nt	-38	3	86*	nt	6
COc1cc(C)ccc1OCCOc1cc(C)ccc1Cl	1	-5	23	-6	1	10
O=C1C=C(Nc2ccc(O)cc2)C(=O)c2ccccc21	nt	58*	nt	nt	nt	14
CN(C)CCNC(=O)c1ccc(CS(=O)(=O)c2c(Cl)cccc2Cl)o1	1	-18	7	7	1	-4
O=C(CSCCOc1ccccc1)NCc1ccncc1	nt	-11	nt	nt	nt	-8
Cc1ccc(/C=C/C(=O)Nc2nnc(C)s2)o1	1.1	-2	-14	55*	1	-4
CCOC(=O)N1CCN(C(=O)c2ccc3c(c2)ncn3C2CCCC2)CC1	1	27	7	-6	1	-2
SMILES	PMI act	Calpain2 inh	WT yeast gro inh	Lmaj promast	PMI act hi M6P	Rad51 HR inh
N#CCCN(Cc1ccccc1)C(=O)Nc1ccccc1	nt	-6	nt	nt	nt	11
COc1cc2ccccc2cc1C(=O)NC(=S)Nc1cccc(C(=O)O)c1C	nt	-300	nt	nt	nt	nt
Cc1[nH]c2ccccc2c1C(=O)Cn1c(=O)oc2ccccc21	0.9	24	6	-15	0.9	-4
Cc1ccc(O)c(-c2cc(-c3cccc(F)c3)n[nH]2)c1	0.9	34	nt	99*	0.9	-3
CCN(CC)CCCNC(=S)N(Cc1cccnc1)Cc1cc2cccc(C)c2[nH]c1=O	0.9	13	0	0	0.9	nt
O=C(CSc1cccc[n+]1[O-])c1cc2ccccc2o1	1	-16	5	95*	1.1	0
COc1ccc(CCNC(=O)COc2ccc(C)nc2[N+](=O)[O-])cc1	1.1	-21	3	1	1.1	5
COc1ccc(-n2cc(-c3ccc(C)cc3)[n+]3c2SCC3)cc1	0.9	4	-1	100*	0.9	nt
O=[N+]([O-])c1cc(Cl)ccc1Sc1cccc2cccnc12	0.9	45	-4	18	1	3
CC(C)(C)NCCCCOc1ccc(F)cc1	1	22	8	99*	1	7
CCOC(=O)C1CCN(CCC(=O)Nc2ccc(C)cc2)CC1	nt	-17	-11	56*	nt	-2
CCC(=O)N1CCc2cc(S(=O)(=O)CCC(=O)Nc3ccc(C)cn3)ccc21	1.1	15	-2	-4	1	-7
Cc1nc2ccc3nc(NC(=O)C4COc5ccccc5O4)sc3c2s1 (stereo not drawn)	0.9	-45	22	11	0.9	nt
COc1ccc(C2C3=C(CC(c4ccco4)CC3=O)Nc3ccccc3N2C(C)=O)cc1 (stereo not drawn)	1.1	-43	10	-3	1	10
COc1cc(OC)cc(C(=O)N[C@H](C(=O)OCC(=O)Nc2ccc(C(N)=O)cc2)C(C)C)c1	1	32	10	56*	1	-16
COCCn1c(=S)[nH]c2cc(C(=O)N3CCc4ccccc43)ccc2c1=O	1	33	76*	3	0.9	-2
Cc1ccccc1OCC(O)CN1CCN(c2ccc(Cl)cc2)CC1 (stereo not drawn)	nt	27	nt	nt	nt	nt
Cc1ccc(S(=O)(=O)N2CCOCC2)cc1C(=O)N1c2ccccc2Sc2ccccc21	0.8	-65	-6	99*	0.8	4
CC(C)(C)C1CCC(=NNc2nc3ccccc3[nH]2)CC1 (stereo not drawn)	1.2	10	11	85*	1	2
Cc1ccccc1NC(=S)NC(=O)CCc1ccccc1	0.9	24	12	100*	1	1
Cc1nn(C)c(C)c1/C=N/NC(=O)CCn1nc(C)c([N+](=O)[O-])c1C	0.9	-13	8	-4	0.9	1
Cc1ccccc1OCCCSc1nc2ccccc2[nH]1	0.9	28	62*	7	1	5
